Sampled rows, rich in hits. Any-hit rate of the full collection: about 6.3%.
PostGolgi yeast: growth inhibition of a yeast mutant, post-Golgi transport screen | post-Golgi transport phenotypic cell assay | inhibition, % at 10 µM | actives 0.9% (n = 98,000) | AID 739;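 further: yeast cells grown in 1536-well plates; yeast grown about 18 h at 30C before absorbance read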
PostGolgi ctrl: yeast control strain growth, post-Golgi counter-screen | efflux-deficient yeast background strain, growth absorbance A615, 16 h | inhibition, % at 10 µM | actives 5% (n = 98,000) | AID 738
E coli WT exp: growth inhibitors of E. coli BW25113 wild type | AID 710 | actives 0.15% (n = 98,000) | OD600 absorbance | growth inhibition, % at 100 µM;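 active means growth inhibition above about 50% at one test dose, limit read from the data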;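 further: growth measured after 20 h incubation at 37 °C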
Ecoli tolC: blocks growth of E. coli BW25113 tolC mutant; OD615; growth inhibition, % at 10 µM (by protocol); actives 2.2% (n = 65,000); AID 573;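 active means growth inhibition at or above a cutoff equal to the mean over every tested compound plus 3 SD, cut at about 60% in these data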;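 further: growth measured after 20 h incubation at 37 °C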
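Doses: one dose of 10 µM final / Material: E. coli BW25113 ΔtolC::kan, tolC deletion mutant strain / Buffer or medium: LB with kanamycin 50 µg/mL / Evaluation: percent growth inhibition / Detection: optical density read at 615 nm / Incubation: 37 °C, 20 h exposure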
Starred values were filed as active, the others as inactive. Unless noted, no stated cut-off is given here; in the data, active means inhibition above about 30%; inactive means the rest.

For Cc1csc(-c2cnn(-c3ccccc3)c2NC(=O)c2ccc(C(F)(F)F)cc2)n1 the results were PostGolgi yeast 18, PostGolgi ctrl 44* and E coli WT exp 0.
CC(/C=C/C=C/c1ccccc1)=N/NC(=O)CNc1ccc(C)cc1 was read as PostGolgi yeast -1, PostGolgi ctrl 11 and E coli WT exp -6.
Screening Cc1ccc(N2C(=O)[C@@H]3Cc4ccccc4CN3C2=O)cc1 returned PostGolgi yeast 1, PostGolgi ctrl 36*, E coli WT exp -11 and Ecoli tolC -13.
`Cc1cccc(C(C)Nc2ccc([N+](=O)[O-])cn2)c1` (stereo unspecified) gave PostGolgi yeast -10, PostGolgi ctrl 8 and E coli WT exp 17.
`O=C(c1cn(-c2ccccc2)nc1-c1cccs1)N1CCN(c2ccc(F)cc2)CC1` gave PostGolgi yeast -6, PostGolgi ctrl 48* and E coli WT exp -9.
`Cn1cc(SCC(=O)Nc2nc3ccccc3s2)c2ccccc21` gave PostGolgi yeast 0, PostGolgi ctrl 64*, E coli WT exp -23 and Ecoli tolC 62*.
CCOC(=O)c1cnn(-c2ccccc2)c1-n1cccc1C(=O)C(=O)Nc1ccc(F)cc1 was read as PostGolgi yeast -10, PostGolgi ctrl 18 and E coli WT exp -6.
For CN(C1CCCCC1)S(=O)(=O)Cc1ccccc1 the results were PostGolgi yeast 0, PostGolgi ctrl 3, E coli WT exp 13 and Ecoli tolC 0.
Screening Cc1ccc(-c2ccc(=O)n(CC(=O)N3CCN(c4cccc(C)c4)C(C)C3)n2)cc1 (stereo unspecified) returned PostGolgi yeast -1, PostGolgi ctrl 12, E coli WT exp -8 and Ecoli tolC 1.
O=C(NCc1ccco1)c1ccc(Cn2c(=O)c3sccc3n(Cc3cccc(F)c3)c2=O)cc1 was read as PostGolgi yeast -6, PostGolgi ctrl 38* and E coli WT exp -18.
COc1ccc(C(=O)Nc2nc(-c3cccs3)cs2)cc1 was read as PostGolgi yeast 1, PostGolgi ctrl 16, E coli WT exp -3 and Ecoli tolC 98*.
Screening Cc1cccc(N2C(N)=C(C#N)C(C#N)(C#N)C2c2ccccc2)c1 (stereo unspecified) returned PostGolgi yeast 1, PostGolgi ctrl 25, E coli WT exp 8 and Ecoli tolC 100*.
`CCOc1ccccc1N=c1oc2cc(O)ccc2cc1C(=O)NCC1CCCO1` (stereo unspecified) gave PostGolgi yeast 0, PostGolgi ctrl 4 and E coli WT exp -5.
CCOc1ccc(NC(=O)CSc2nnc(C34CC5CC(CC(C5)C3)C4)n2C)cc1 was read as PostGolgi yeast -1, PostGolgi ctrl -6 and E coli WT exp -20.
`O=C(c1ccccc1)c1cccc(NC(=O)c2ccco2)c1` gave PostGolgi yeast -4, PostGolgi ctrl 38*, E coli WT exp 2 and Ecoli tolC 32.
For CC(=O)c1ccccc1OCC(O)CN1CCN(C(c2ccccc2)c2ccccc2)CC1 (stereo unspecified) the results were PostGolgi yeast 13, PostGolgi ctrl 10, E coli WT exp -3 and Ecoli tolC 74*.
For CCOC(=O)c1c(-c2ccccc2)oc2ccc(OC)cc12 the results were PostGolgi yeast 24, PostGolgi ctrl 31* and E coli WT exp 2.
Screening COc1cccc(-n2nnnc2SCC(=O)N2CCCc3ccccc32)c1 returned PostGolgi yeast -10, PostGolgi ctrl 8, E coli WT exp -13 and Ecoli tolC 24.
`CCC(C)C(NS(=O)(=O)c1ccc(C)cc1)C(=O)NCCN1CCOCC1` (stereo unspecified) gave Ecoli tolC -16.
Screening CCOc1ccc(S(=O)(=O)N2Cc3ccccc3CC2C(=O)NCCCn2ccnc2)cc1 (stereo unspecified) returned PostGolgi yeast -4, PostGolgi ctrl 34*, E coli WT exp 1 and Ecoli tolC 6.
For C/C(=N\O)c1ccc2c3ccccc3n(C)c2c1 the results were PostGolgi yeast -4, PostGolgi ctrl 31*, E coli WT exp 1 and Ecoli tolC 16.
For CCCc1ccc(Oc2c(-c3ccc(O)c(C)c3O)n[nH]c2C)cc1 the results were PostGolgi yeast 80*, PostGolgi ctrl 65*, E coli WT exp 10 and Ecoli tolC 48.
For CCCC(C)C(=O)Nc1nc(C)c(-c2csc(Nc3ccc(Cl)cc3)n2)s1 (stereo unspecified) the results were PostGolgi yeast 0, PostGolgi ctrl 34* and E coli WT exp -2.
`CN1CCCN(C(=O)Cc2c(Cl)cccc2Cl)c2nc3ccccc3nc21` gave PostGolgi yeast 1, PostGolgi ctrl 43*, E coli WT exp -11 and Ecoli tolC 70*.
`O=C(COc1ccc(S(=O)(=O)N2CCCCC2)cc1)NCc1cccnc1` gave PostGolgi yeast -13, PostGolgi ctrl -3 and E coli WT exp 2.
O=C(NNC(=O)C1CC1c1ccccc1)Nc1cccc(Cl)c1 (stereo unspecified) was read as PostGolgi yeast -1, PostGolgi ctrl 0 and E coli WT exp 4.
CC(=O)c1cccc(N(CC(=O)NCC2CCCO2)C(=O)CCC(=O)Nc2cc(C)on2)c1 (stereo unspecified) was read as PostGolgi yeast -9, PostGolgi ctrl 41*, E coli WT exp -4 and Ecoli tolC -27.
